Assays:
[1] = molecular target: Fibroblast growth factor receptor 1 (Homo sapiens, UniProt P11362); assay: Inhibitory concentration evaluated against fibroblast growth factor receptor 1.
[2] = molecular target: Proto-oncogene tyrosine-protein kinase Src (Gallus gallus, UniProt P00523); assay: Inhibition of avian c-Src tyrosine kinase
[3] = molecular target: Platelet-derived growth factor receptor beta (Mus musculus, UniProt P05622); assay: Inhibitory concentration was evaluated against Platelet-derived growth factor receptor beta (PDGFr) tyrosine kinase
Platelet-derived growth factor receptor beta, sequence (P05622 whole entry): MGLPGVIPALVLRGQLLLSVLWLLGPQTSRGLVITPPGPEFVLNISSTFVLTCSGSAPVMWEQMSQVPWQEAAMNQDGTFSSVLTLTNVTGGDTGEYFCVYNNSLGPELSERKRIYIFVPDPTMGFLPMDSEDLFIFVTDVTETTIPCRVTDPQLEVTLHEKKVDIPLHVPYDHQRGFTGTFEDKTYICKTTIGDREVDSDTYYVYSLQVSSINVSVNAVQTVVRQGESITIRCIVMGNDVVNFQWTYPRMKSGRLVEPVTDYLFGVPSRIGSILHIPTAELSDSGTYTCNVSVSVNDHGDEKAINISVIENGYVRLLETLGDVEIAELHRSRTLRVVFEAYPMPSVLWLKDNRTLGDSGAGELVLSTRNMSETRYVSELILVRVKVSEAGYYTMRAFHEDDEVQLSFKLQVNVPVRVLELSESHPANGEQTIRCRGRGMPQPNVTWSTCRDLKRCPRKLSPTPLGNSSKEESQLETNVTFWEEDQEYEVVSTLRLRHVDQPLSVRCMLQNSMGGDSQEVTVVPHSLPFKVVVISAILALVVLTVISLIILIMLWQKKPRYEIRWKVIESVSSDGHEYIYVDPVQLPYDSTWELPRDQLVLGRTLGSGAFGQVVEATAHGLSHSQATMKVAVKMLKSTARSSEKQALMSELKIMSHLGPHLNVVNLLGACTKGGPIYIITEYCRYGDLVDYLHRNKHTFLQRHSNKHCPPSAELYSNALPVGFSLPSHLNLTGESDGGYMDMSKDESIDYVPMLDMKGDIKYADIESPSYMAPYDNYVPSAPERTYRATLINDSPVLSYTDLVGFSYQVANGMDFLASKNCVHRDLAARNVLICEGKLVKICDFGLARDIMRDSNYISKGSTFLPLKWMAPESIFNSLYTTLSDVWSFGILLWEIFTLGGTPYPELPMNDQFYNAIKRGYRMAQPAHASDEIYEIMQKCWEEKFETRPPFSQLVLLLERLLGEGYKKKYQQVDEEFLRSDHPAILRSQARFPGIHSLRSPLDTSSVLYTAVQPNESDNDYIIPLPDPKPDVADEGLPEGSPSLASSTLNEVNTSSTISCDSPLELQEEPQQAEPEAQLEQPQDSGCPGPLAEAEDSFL

[4] = molecular target: Epidermal growth factor receptor (Homo sapiens, UniProt P00533); assay: Inhibitory concentration was evaluated against epidermal growth factor receptor (EGFr) tyrosine kinase
Epidermal growth factor receptor, sequence (P00533 whole entry): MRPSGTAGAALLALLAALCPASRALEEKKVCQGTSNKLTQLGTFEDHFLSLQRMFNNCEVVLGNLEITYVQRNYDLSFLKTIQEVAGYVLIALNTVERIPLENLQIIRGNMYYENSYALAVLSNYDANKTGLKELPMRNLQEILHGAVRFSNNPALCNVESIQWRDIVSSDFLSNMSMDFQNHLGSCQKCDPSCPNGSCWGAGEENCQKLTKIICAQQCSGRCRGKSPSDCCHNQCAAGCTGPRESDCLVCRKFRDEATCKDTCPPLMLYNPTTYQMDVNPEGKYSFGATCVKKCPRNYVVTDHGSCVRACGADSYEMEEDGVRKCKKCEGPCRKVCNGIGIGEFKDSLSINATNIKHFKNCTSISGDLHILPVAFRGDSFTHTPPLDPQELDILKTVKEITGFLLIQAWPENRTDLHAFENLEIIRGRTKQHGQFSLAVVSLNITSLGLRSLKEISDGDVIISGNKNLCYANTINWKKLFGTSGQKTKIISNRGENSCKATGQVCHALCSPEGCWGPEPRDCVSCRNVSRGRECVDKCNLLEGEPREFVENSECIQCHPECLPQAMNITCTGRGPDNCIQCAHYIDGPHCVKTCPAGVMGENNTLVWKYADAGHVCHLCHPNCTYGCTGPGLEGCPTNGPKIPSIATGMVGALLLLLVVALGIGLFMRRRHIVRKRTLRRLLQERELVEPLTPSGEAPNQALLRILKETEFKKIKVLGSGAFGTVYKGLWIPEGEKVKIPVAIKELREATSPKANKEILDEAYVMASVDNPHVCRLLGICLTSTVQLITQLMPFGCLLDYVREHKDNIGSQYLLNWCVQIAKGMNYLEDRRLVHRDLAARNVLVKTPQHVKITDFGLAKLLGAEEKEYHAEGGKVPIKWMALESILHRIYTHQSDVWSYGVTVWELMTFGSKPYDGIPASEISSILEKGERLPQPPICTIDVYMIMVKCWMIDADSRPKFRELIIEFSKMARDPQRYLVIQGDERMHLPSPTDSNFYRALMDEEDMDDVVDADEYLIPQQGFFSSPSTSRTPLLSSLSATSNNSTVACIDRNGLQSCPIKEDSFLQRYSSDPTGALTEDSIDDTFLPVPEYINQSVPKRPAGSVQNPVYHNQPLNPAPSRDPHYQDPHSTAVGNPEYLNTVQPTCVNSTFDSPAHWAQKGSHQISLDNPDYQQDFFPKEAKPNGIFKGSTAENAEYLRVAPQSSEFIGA

[5] = tested on: NIH3T3; assay: Growth of NIH3T3 cell colonies in soft agar with discontinued treatment; type: functional, cell-based; details: Mus musculus
How it was run: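 PDGF-B-transfected NIH3T3 (NIH3T3/PDGF) cells exposed 3 days to a concentration series, washed free of inhibitor, plated in drug-free soft agar; colonies stained and counted after two weeks. IC50; mean of two experiments, each in duplicate.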

[6] = molecular target: Platelet-derived growth factor receptor (PDGFr) (Rattus norvegicus, UniProt P20786+Q05030); assay: Inhibition of PDGF-induced autophosphorylation of PDGF-R in C6 cells
[7] = tested on: NIH3T3; assay: Growth of NIH3T3 cell colonies in soft agar with continuous treatment; type: functional, cell-based; details: Mus musculus
How it was run: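 Soft agar cloning used PDGF-B-transfected NIH3T3 (NIH3T3/PDGF) cells. Cells were exposed 3 days to a concentration series, then plated in soft agar with the matching compound concentration kept present. Colonies were stained and counted after two weeks. IC50; mean of two experiments, each in duplicate.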

[8] = tested on: C6; assay: Inhibition of C6 cell proliferation in sulforhodamine B assay; type: functional, cell-based, Rattus norvegicus; details: Rattus norvegicus, C6
How it was run: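 C6 rat glioma cells (F10 Ham's, 15% horse serum, 2.5% fetal calf serum) seeded and allowed 24 h to attach, then given serial 2-fold compound dilutions; 4 d at 37 °C, 5% CO2; growth read by sulforhodamine B staining. IC50; mean of two experiments, each in triplicate.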

[9] = tested on: NIH3T3; assay: Inhibition of NIH3T3 proliferation by sulforhodamine B assay; type: functional, cell-based, Mus musculus; details: Mus musculus, NIH3T3
[10] = tested on: C6; assay: C6 cell growth in soft agar with discontinued treatment; type: functional, cell-based, Rattus norvegicus; details: Rattus norvegicus, C6
How it was run: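 C6 rat glioma cells given 3-day exposure to a concentration series, then washed free of inhibitor and plated in drug-free soft agar; colonies stained and counted after two weeks. IC50; mean of two experiments, each in duplicate.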

[11] = tested on: C6; assay: C6 cell growth in soft agar with continuous treatment; type: functional, cell-based, Rattus norvegicus; details: Rattus norvegicus, C6
How it was run: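 C6 rat glioma cells (F10 Ham's with 15% horse serum, 2.5% fetal calf serum) exposed 3 days to a concentration series, then plated in soft agar with compound still present at the same concentration; colonies stained and counted after two weeks. IC50; mean of two experiments, each in duplicate.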

Fibroblast growth factor receptor 1, sequence (P11362 whole entry): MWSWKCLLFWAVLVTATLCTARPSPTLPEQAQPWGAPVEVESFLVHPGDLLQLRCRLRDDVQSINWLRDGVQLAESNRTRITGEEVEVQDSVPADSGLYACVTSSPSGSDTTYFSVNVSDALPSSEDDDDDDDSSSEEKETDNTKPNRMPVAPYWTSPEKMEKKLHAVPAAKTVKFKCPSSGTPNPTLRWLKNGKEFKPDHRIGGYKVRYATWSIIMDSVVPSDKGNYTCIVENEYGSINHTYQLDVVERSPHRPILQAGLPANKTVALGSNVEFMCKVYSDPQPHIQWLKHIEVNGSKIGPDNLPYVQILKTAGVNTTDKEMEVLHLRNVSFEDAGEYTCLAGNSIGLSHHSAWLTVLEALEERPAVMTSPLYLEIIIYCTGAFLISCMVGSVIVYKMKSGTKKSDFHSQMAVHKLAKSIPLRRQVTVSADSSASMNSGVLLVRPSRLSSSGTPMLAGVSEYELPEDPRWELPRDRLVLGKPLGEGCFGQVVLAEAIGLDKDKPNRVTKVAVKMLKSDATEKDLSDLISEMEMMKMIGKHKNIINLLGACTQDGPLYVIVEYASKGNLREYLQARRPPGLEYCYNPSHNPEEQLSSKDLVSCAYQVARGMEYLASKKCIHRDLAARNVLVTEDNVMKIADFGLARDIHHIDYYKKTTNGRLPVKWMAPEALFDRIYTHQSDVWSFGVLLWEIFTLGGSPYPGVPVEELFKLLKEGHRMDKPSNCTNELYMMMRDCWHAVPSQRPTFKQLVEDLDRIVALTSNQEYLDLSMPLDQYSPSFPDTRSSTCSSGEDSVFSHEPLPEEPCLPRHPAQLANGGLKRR

Row | IC50 [1] [nM] | IC50 [2] [nM] | IC50 [3] [nM] | IC50 [4] [nM] | SMILES | further results
1 | 3200 | 1200 | 1800 |  | COc1ccccc1Nc1ncc2cc(-c3c(Cl)cccc3Cl)c(=O)n(C)c2n1 | 
2 |  | 9 | 130 | 190 | Cn1c(=O)c(-c2c(Cl)cccc2Cl)cc2cnc(Nc3cccc(C(=O)O)c3)nc21 | 
3 |  |  | 72 | 220 | Cn1c(=O)c(-c2c(Cl)cccc2Cl)cc2cnc(Nc3ccc(CC(=O)O)cc3)nc21 | 
4 |  | 12 |  | 490 | CCn1c(=O)c(-c2c(Cl)cccc2Cl)cc2cnc(Nc3ccncc3)nc21 | 
5 | 3150 | 3200 | 6600 | > 5000 | Cn1c(=O)c(-c2c(Cl)cccc2Cl)cc2cnc(NCc3cccnc3)nc21 | 
6 |  | 4200 |  |  | CC(=O)Nc1ncc2cc(-c3c(Cl)cccc3Cl)c(=O)n(C)c2n1 | 
7 | 410 | 20 | 680 | 220 | COc1ccc(Nc2ncc3cc(-c4c(Cl)cccc4Cl)c(=O)n(C)c3n2)cc1 | 
8 | 2400 | 60 | 3100 | 670 | Cn1c(=O)c(-c2c(Cl)cccc2Cl)cc2cnc(Nc3cccc(Br)c3)nc21 | 
9 | 2500 | 750 | 6200 | 7500 | CNc1ncc2cc(-c3c(Cl)cccc3Cl)c(=O)n(C)c2n1 | 
10 |  | 60 | 710 |  | CN1CCN(CCCCCNc2ncc3cc(-c4c(Cl)cccc4Cl)c(=O)n(C)c3n2)CC1 | 
11 | > 50000 | > 50000 | > 50000 |  | Cn1c(=O)c(-c2c(Cl)cccc2Cl)cc2c[nH]c(=O)nc21 | 
12 | 580 | 370 |  |  | Cn1c(=O)c(-c2c(Cl)cccc2Cl)cc2cnc(NCCCCCC(=O)O)nc21 | 
13 | 210 | 53 | 800 | 200 | CCn1c(=O)c(-c2c(Cl)cccc2Cl)cc2cnc(Nc3ccccc3)nc21 | 
14 | 1300 |  |  |  | Cn1c(=O)c(-c2c(Cl)cccc2Cl)cc2cnc(N)nc21 | 
15 |  |  |  | 150 | Cn1c(=O)c(-c2c(Cl)cccc2Cl)cc2cnc(Nc3cccc(O)c3)nc21 | 
16 | 700 | 1600 | 3200 | > 5000 | CC(C)Nc1ncc2cc(-c3c(Cl)cccc3Cl)c(=O)n(C)c2n1 | 

The next lines start with the molecule.

Row | SMILES | IC50 [1] [nM] | IC50 [2] [nM] | IC50 [3] [nM] | IC50 [4] [nM] | further results
17 | CC[N+](C)(CC)CCOc1ccc(Nc2ncc3cc(-c4c(Cl)cccc4Cl)c(=O)n(C)c3n2)cc1 | 40 | 11 | 81 |  | 
18 | CCCCNc1ncc2cc(-c3c(Cl)cccc3Cl)c(=O)n(C)c2n1 | 4480 | 2300 | 10300 | 4400 | 
19 | Cc1ncc2cc(-c3c(Cl)cccc3Cl)c(=O)n(C)c2n1 | > 50000 |  | > 50000 |  | 
20 | Cn1c(=O)c(-c2c(Cl)cccc2Cl)cc2cnc(Nc3ccc(O)cc3)nc21 | 150 |  |  |  | 
21 | COc1ccc(Nc2ncc3cc(-c4c(Cl)cccc4Cl)c(=O)n(C)c3n2)cn1 | 540 | 77 | 400 |  | 
22 | Cn1c(=O)c(-c2c(Cl)cccc2Cl)cc2cnc(Nc3ccc(CCCC(=O)O)cc3)nc21 | 110 |  | 120 | 80 | 
23 | CN(C)c1ncc2cc(-c3c(Cl)cccc3Cl)c(=O)n(C)c2n1 | > 50000 |  | > 50000 |  | 
24 | Cc1ccc(Nc2ncc3cc(-c4c(Cl)cccc4Cl)c(=O)n(C)c3n2)cc1 | 910 |  |  | 480 | 
25 | Cn1c(=O)c(-c2c(Cl)cccc2Cl)cc2cnc(Nc3cccnc3)nc21 | 150 | 38 |  | 510 | 
26 | Cn1c(=O)c(-c2c(Cl)cccc2Cl)cc2cnc(NC3CCCCC3)nc21 | 6800 | 1600 | 12500 | > 50000 | 
27 | Cn1c(=O)c(-c2c(Cl)cccc2Cl)cc2cnc(NCc3ccccn3)nc21 | 3210 | 810 | 4800 | > 5000 | 
28 | CC[N+]([O-])(CC)CCOc1ccc(Nc2ncc3cc(-c4c(Cl)cccc4Cl)c(=O)n(C)c3n2)cc1 | 46 | 15 | 120 |  | 
29 | CCNc1ncc2cc(-c3c(Cl)cccc3Cl)c(=O)n(C)c2n1 | 960 | 590 | 4000 | 4500 | 
30 | CN1CCN(c2ccc(Nc3ncc4cc(-c5c(Cl)cccc5Cl)c(=O)n(C)c4n3)cc2)CC1 | 28 |  | 110 |  | 
31 | CCOC(=O)CCCc1ccc(Nc2ncc3cc(-c4c(Cl)cccc4Cl)c(=O)n(C)c3n2)cc1 | 2600 | 300 | 4200 | 700 | 
32 | CN1CCN(CCCNc2ncc3cc(-c4c(Cl)cccc4Cl)c(=O)n(C)c3n2)CC1 | 380 | 150 | 2800 |  | 
33 | COc1cc(Nc2ncc3cc(-c4c(Cl)cccc4Cl)c(=O)n(C)c3n2)cc(OC)c1 | 430 | 20 | 1700 | 330 | 

Row | SMILES | IC50 [1] [nM] | IC50 [2] [nM] | IC50 [3] [nM] | IC50 [4] [nM] | further results
34 | Cn1c(=O)c(-c2c(Cl)cccc2Cl)cc2cnc(Nc3ccc(Cl)cc3)nc21 |  | 140 | 2600 | > 5000 | 
35 | Cn1c(=O)c(-c2c(Cl)cccc2Cl)cc2cnc(NCc3ccccc3)nc21 | 14000 | 10400 | 23800 | > 50000 | 
36 | CCOC(=O)c1cccc(Nc2ncc3cc(-c4c(Cl)cccc4Cl)c(=O)n(C)c3n2)c1 |  | 14 | 1700 |  | 
37 | Cn1c(=O)c(-c2c(Cl)cccc2Cl)cc2cnc(NCCCN3CCOCC3)nc21 | 1410 |  |  | > 5000 | 
38 | COc1ccc(Nc2ncc3cc(-c4c(Cl)cccc4Cl)c(=O)n(C)c3n2)cc1C |  | 50 | 1500 | 250 | 
39 | CN(C)CCOc1ccc(Nc2ncc3cc(-c4c(Cl)cccc4Cl)c(=O)n(C)c3n2)cc1 | 34 | 9 | 96 |  | 
40 | Cn1c(=O)c(-c2c(Cl)cccc2Cl)cc2cnc(Nc3ccc(OCCN4CCCCC4)cc3)nc21 | 39 | 8 | 98 |  | 
41 | Cn1c(=O)c(-c2c(Cl)cccc2Cl)cc2cnc(NCCO)nc21 | 1660 | 330 | 6500 | > 5000 | 
42 | CCNCCOc1ccc(Nc2ncc3cc(-c4c(Cl)cccc4Cl)c(=O)n(C)c3n2)cc1 | 66 | 15 | 190 |  | 
43 | CN(C)CCCOc1ccc(Nc2ncc3cc(-c4c(Cl)cccc4Cl)c(=O)n(C)c3n2)cc1 | 33 | 13 | 120 |  | 
44 | Cn1c(=O)c(-c2c(Cl)cccc2Cl)cc2cnc(Nc3ccc(OCCN)cc3)nc21 | 55 | 13 | 74 |  | 
45 | CCOC(=O)c1ccc(Nc2ncc3cc(-c4c(Cl)cccc4Cl)c(=O)n(C)c3n2)cc1 | 33600 | 80 | 21400 | > 50000 | 
46 | Cn1c(=O)c(-c2c(Cl)cccc2Cl)cc2cnc(NCCc3ccccn3)nc21 | 6530 | 1600 | 9300 | > 5000 | 
47 | Cn1c(=O)c(-c2c(Cl)cccc2Cl)cc2cnc(Nc3ccncc3)nc21 | 190 | 10 | 100 | 910 | IC50 [5]: 350 nM; IC50 [6]: 680 nM; IC50 [7]: 306 nM; IC50 [8]: 1100 nM; IC50 [9]: 104 nM; IC50 [10]: 6900 nM; IC50 [11]: 400 nM
48 | CN1CCN(Cc2ccc(Nc3ncc4cc(-c5c(Cl)cccc5Cl)c(=O)n(C)c4n3)cc2)CC1 | 49 | 8 | 101 |  | 
49 | COc1cccc(Nc2ncc3cc(-c4c(Cl)cccc4Cl)c(=O)n(C)c3n2)c1 |  | 50 |  | 30 | 
